The source of these data is ChEMBL document CHEMBL1123129, “Hypolipidemic activity of indan-1,3-dione derivatives in rodents” (J Med Chem, 1985).

The subject of test [1] is Rattus norvegicus. Kind of test: Compound was evaluated for the hypolipidemic activity at 20 mg/kg per day orally for 14 days on cholesterol content in rat VLDL. It counts as functional. As to conditions: route oral. In short, it runs like this: (§1)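 Male Sprague–Dawley rats (~300 g) were dosed orally each day. Blood was drawn from the abdominal vein. Lipoprotein fractions (chylomicron, VLDL, LDL, HDL) were separated by the Hatch–Lees and Havel methods. Each fraction was assayed for cholesterol, triglyceride (enzymatic kit), neutral lipids, phospholipids and Lowry protein. Values are % of 1% CMC vehicle control, N = 6.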

Test [2] has as its system Rattus norvegicus. The experiment in a line: Compound was evaluated for the hypolipidemic activity at 20 mg/kg per day orally for 14 days on cholesterol content in rat small intestine. It counts as functional. Conditions: route oral. Summed up: (§2)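 Male Sprague–Dawley rats were dosed orally for 14 days. Liver, small intestine and a 24-h fecal collection were lipid-extracted. Extracts were assayed for cholesterol (modified Liebermann–Burchard), triglyceride (enzymatic kit), neutral lipids, phospholipids and protein. Values are % of 1% CMC vehicle control, mean ± SD, N = 6.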

Test [3] concerns Mus musculus. Kind of test: In Vivo effect for the hypolipidemic activity on Acetyl-CoA carboxylase in CF1 mice after 16 days administered orally at a dose of 40 mg/kg. It counts as functional. As to conditions: route oral. Summed up:
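CF1 male mice are dosed orally at 10–60 mg/kg per day for 16 days, with 1% CMC as the control vehicle. Liver is homogenized at 10% in 0.25 M sucrose + 0.001 M EDTA, pH 7.2. Enzymes are assayed by literature methods, with Lowry protein. Activity is given as % of control (X ± SD, N = 6), with p from Student's t test.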

In test [4] the test system is Rattus norvegicus. Kind of test: Compound was evaluated for the hypolipidemic activity at 20 mg/kg per day orally for 14 days on triglycerides content in rat feces. As to conditions: route oral. It counts as functional. Summed up:
as §2

For test [5], the species on record is Mus musculus. Kind of test: In Vitro evaluation for the CF1 liver enzyme activity on Mitochondrial citrate exchange at concentration 100 uM. It counts as functional. In short, it runs like this: (§3)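 Mouse liver enzymes assayed in vitro on 10% homogenates of CF1 male mouse liver, with test drug added at 50–200 μM. Each enzyme follows a published procedure. Protein is measured by Lowry. Activity is given as % of untreated control (X ± SD, N = 6).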

For test [6], the system named is Rattus norvegicus. Kind of test: Compound was evaluated for the hypolipidemic activity at 20 mg/kg per day orally for 14 days on cholesterol content in rat HDL. It counts as functional. As to conditions: route oral. Summed up: as §1
For test [7], the species on record is Mus musculus. The experiment in a line: In Vitro evaluation for the CF1 liver enzyme activity on Hepatic lipoprotein lipase at concentration 200 uM. It counts as functional. Summed up:
as §3

The subject of test [8] is Mus musculus. The experiment in a line: Compound was evaluated for the hypolipidemic activity in CF1 male mice at a dose of 20 mg/kg orally for Serum cholesterol at 9th day. As to conditions: route oral. It is filed as functional. Summed up: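 CF1 male mice received the agent orally in 1% CMC at 10–60 mg/kg per day. Tail-vein blood was taken on days 9 and 16. Serum cholesterol was measured by modified Liebermann–Burchard on duplicate 25-µL samples, and serum triglyceride on day 16 in duplicate 50-µL samples. Values are % of vehicle control, mean ± SD, N = 6; Student's t test.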

The target of test [9] is T1, ATP-citrate synthase (Mus musculus) (UniProt Q91V92).
T1 sequence (whole entry): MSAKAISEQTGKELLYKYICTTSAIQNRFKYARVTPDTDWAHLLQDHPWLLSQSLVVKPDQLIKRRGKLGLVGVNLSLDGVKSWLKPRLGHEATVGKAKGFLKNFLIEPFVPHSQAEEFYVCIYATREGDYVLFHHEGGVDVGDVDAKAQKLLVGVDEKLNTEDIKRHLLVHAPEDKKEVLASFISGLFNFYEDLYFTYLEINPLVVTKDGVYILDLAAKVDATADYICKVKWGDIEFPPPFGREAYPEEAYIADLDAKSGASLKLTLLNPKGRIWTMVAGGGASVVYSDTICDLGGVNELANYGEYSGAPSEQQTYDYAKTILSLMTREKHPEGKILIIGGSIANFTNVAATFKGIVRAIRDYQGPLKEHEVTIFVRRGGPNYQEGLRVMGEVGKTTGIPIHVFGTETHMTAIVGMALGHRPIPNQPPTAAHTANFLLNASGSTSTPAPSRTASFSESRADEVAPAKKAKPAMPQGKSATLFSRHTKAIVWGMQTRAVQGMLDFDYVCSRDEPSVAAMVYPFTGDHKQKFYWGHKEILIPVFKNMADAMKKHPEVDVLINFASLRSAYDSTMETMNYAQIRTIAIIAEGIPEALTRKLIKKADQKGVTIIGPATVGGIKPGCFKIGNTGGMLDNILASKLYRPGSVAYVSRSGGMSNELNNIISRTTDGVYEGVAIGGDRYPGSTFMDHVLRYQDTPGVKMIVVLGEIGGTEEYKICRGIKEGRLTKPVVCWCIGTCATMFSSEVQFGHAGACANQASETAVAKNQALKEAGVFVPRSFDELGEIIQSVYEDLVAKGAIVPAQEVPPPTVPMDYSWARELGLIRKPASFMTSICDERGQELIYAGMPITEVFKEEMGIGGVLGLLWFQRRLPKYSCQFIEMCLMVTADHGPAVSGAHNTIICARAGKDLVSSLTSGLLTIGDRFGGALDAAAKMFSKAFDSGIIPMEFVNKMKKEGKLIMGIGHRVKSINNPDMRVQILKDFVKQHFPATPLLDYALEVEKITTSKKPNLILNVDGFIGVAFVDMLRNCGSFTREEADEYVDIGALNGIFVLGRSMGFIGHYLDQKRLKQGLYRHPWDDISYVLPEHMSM
The experiment in a line: In Vitro evaluation for the CF1 liver enzyme activity on ATP-dependent citrate exchange at concentration 50 uM. In short, it runs like this:
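Liver was taken from CF1 male mice and made into 10% homogenates, which were incubated with test compound at 50, 100 or 200 µM. Each enzyme was assayed by its literature method, and protein was measured by Lowry. N = 6. Activity is expressed as % of untreated control ± SD.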

Test [10] deals with Rattus norvegicus. The experiment in a line: Compound was evaluated for the hypolipidemic activity at 20 mg/kg per day orally for 14 days on triglycerides content in rat small intestine. It counts as functional. As to conditions: route oral. In short, it runs like this:
as §2

For the molecule `COc1ccc(C2C(=O)c3ccccc3C2=O)cc1` [ANISINDIONE], the Control in test [1] is given as 88%; in test [2], 87%; in test [3] it was 98%; in [4], 118%; in [5], 38%; in test [6], 216%. Further, the Control is 93% in test [7], 67% in test [8], 72% in test [9] and 89% in [10].
